Data set [1] deals with Hepatitis C virus. Description: Antiviral activity against HCV genotype 2a J6/JFH1 infected in human Huh7.5 cells after 3 days by gaussia luciferase assay. Type of data set: functional, organism-based, Hepacivirus hominis. The conditions noted are these: subtype 2a J6/JFH1, Huh-7, 72 h. Summed up: (§1)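 Huh7.5 cells stably infected with J6/JFH1-GLuc, kept in DMEM/10% FBS, glutamine, NEAA, pen/strep at 37 °C, 5% CO2. 10,000 cells/well; serially diluted compound added 1 h after plating; 3-day incubation. Replication read as Gaussia luciferase activity in supernatant; viability by Presto Blue.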

The nature of data set [2]: Inhibition of GST-tagged recombinant human full length PI4K3beta expressed in insect cells preincubated for 15 mins followed by addition of cold ATP/gamma32P-ATP measured after 30 mins in presence of MgCl2. Summed up: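 Membrane-capture radiometric assay. Purchased enzyme, final 2.5 nM. Enzyme preincubated 15 min with inhibitor (diluted in 10% DMSO), then 30 min reaction. Final: 20 mM Bis-Tris propane pH 7.5, 10 mM MgCl2, 0.075 mM Triton X-100, 0.5 mM EGTA, 1 mM DTT, 100 µM PI in PI:DOPS:DOPC, 500 ng/µL BSA, 2% DMSO, 10 µM ATP, 1 uCi γ32P-ATP. Product spotted on nitrocellulose, washed in 1M NaCl/1% phosphoric acid, phosphorimaged.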

Data set [3] deals with T1, Phosphatidylinositol 4,5-bisphosphate 3-kinase catalytic subunit delta isoform (Homo sapiens, UniProt O00329).
T1 sequence (O00329 whole entry): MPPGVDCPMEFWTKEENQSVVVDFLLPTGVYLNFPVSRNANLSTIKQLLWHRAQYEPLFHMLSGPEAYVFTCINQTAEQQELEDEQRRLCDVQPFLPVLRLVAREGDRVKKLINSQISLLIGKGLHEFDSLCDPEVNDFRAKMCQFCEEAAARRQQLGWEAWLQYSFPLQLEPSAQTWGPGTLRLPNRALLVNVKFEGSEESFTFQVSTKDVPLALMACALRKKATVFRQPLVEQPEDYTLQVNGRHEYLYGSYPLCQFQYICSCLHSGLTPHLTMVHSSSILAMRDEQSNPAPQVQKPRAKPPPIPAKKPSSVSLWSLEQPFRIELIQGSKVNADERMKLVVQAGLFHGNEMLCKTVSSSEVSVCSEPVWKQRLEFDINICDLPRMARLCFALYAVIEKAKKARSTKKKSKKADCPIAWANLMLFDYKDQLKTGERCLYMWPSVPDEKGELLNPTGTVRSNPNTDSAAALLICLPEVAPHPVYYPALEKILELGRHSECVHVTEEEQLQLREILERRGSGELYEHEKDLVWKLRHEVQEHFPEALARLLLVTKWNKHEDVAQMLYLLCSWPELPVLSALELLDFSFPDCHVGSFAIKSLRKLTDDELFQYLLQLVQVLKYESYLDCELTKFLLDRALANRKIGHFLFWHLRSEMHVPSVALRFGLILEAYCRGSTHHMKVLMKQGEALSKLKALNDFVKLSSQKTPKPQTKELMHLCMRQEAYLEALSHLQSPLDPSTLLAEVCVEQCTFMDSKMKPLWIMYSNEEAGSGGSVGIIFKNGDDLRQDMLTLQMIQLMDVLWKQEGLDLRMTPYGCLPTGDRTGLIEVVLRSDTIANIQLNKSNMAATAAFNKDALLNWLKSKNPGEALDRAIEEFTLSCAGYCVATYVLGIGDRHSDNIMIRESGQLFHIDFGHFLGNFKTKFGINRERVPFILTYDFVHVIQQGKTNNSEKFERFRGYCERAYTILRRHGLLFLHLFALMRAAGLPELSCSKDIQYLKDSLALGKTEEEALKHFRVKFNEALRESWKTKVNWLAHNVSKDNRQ
Description: Inhibition of histidine-tagged recombinant human full length PI3Kdelta expressed in baculovirus preincubated for 15 mins followed by addition of cold ATP/gamma32P-ATP measured after 20 mins in presence of MgCl2. The gist of the method: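 Final: 50 mM HEPES pH 7.5, 100 mM NaCl, 0.03% CHAPS, 10 mM MgCl2, 1 mM EGTA, 2 mM DTT, 80 µM PIP2 (PIP2:DOPS:DOPC), 500 ng/µL BSA, 2% DMSO, 10 µM ATP, 2.5 uCi γ32P-ATP. Nitrocellulose capture, phosphorimaging.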

Data set [4] in a line: Cytotoxicity against human Huh7.5 cells after 3 days by presto blue assay. It counts as cell-based, Huh-7. The gist of the method:
as §1

For data set [5], the target named is T2, Phosphatidylinositol 3-kinase catalytic subunit type 3 (Homo sapiens, UniProt Q8NEB9). Description: Inhibition of GST-tagged recombinant human full length VPS34 expressed in baculovirus preincubated for 15 mins followed by addition of cold ATP/gamma32P-ATP measured after 1 hr in presence of MnCl2. The gist of the method:
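Radiometric membrane-capture assay, 10 nM purchased vps34, 15 min preincubation with inhibitor, then 1 h reaction. Final: 50 mM HEPES pH 7.5, 0.1% CHAPS, 2mM MnCl2, 1 mM EGTA, 2 mM DTT, 100 µM PI in PI:DOPS:DOPC, 500 ng/µL BSA, 2% DMSO, 10 µM ATP, 2.5 uCi γ32P-ATP; spots washed, phosphorimaged.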

Data set [6] concerns the target T3, Phosphatidylinositol 4,5-bisphosphate 3-kinase catalytic subunit gamma isoform (Homo sapiens, UniProt P48736). Description: Inhibition of histidine-tagged recombinant human full length PI3Kgamma expressed in insect cells preincubated for 15 mins followed by addition of cold ATP/gamma32P-ATP measured after 15 mins in presence of MgCl2.
Target sequence in this assay (P48736 whole entry, canonical isoform): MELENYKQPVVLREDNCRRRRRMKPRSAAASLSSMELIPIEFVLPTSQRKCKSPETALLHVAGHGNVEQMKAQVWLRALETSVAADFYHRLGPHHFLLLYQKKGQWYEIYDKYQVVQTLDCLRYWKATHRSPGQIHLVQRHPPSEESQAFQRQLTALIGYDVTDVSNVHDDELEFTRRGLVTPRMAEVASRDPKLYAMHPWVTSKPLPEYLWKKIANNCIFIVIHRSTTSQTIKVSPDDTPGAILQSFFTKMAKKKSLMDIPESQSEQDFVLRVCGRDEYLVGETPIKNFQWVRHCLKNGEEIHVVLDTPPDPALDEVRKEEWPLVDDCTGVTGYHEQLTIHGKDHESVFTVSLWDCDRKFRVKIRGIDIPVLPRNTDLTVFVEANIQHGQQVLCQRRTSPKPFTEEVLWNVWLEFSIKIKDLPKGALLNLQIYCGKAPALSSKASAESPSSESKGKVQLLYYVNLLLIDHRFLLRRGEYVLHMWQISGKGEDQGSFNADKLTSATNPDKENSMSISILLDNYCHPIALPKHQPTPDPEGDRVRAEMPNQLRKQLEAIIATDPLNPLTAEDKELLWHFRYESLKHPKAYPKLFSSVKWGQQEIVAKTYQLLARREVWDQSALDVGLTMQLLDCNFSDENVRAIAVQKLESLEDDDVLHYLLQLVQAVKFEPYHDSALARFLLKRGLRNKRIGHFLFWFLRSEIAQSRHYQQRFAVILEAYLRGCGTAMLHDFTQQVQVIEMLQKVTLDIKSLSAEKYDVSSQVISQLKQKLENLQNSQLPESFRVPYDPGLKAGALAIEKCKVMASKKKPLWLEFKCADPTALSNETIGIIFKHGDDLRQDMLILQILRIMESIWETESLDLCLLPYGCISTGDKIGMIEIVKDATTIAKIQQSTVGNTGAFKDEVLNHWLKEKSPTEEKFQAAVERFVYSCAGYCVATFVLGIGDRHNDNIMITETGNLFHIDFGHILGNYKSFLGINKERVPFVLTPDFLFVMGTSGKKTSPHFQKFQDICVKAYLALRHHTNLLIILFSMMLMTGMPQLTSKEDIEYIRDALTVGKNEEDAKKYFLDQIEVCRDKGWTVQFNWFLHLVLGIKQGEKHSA
The target of data set [7] is T4, Phosphatidylinositol 4,5-bisphosphate 3-kinase catalytic subunit delta isoform (Homo sapiens) (UniProt O00329).
T4 sequence (whole entry): T1 sequence (O00329 whole entry)
Description: Inhibition of histidine-tagged recombinant human full length PI3Kdelta expressed in baculovirus at 50 uM preincubated for 15 mins followed by addition of cold ATP/gamma32P-ATP measured after 20 mins in presence of MgCl2.

The target of data set [8] is T3, Phosphatidylinositol 4,5-bisphosphate 3-kinase catalytic subunit gamma isoform. Description: Inhibition of histidine-tagged recombinant human full length PI3Kgamma expressed in insect cells at 50 uM preincubated for 15 mins followed by addition of cold ATP/gamma32P-ATP measured after 15 mins in presence of MgCl2.
Target sequence in this assay (P48736 whole entry, looked up, canonical isoform): as the sequence (P48736 whole entry, canonical isoform) above
The target in data set [9] is T2, Phosphatidylinositol 3-kinase catalytic subunit type 3. Description: Inhibition of GST-tagged recombinant human full length VPS34 expressed in baculovirus at 50 uM preincubated for 15 mins followed by addition of cold ATP/gamma32P-ATP measured after 1 hr in presence of MnCl2.

T2 sequence (Q8NEB9 whole entry): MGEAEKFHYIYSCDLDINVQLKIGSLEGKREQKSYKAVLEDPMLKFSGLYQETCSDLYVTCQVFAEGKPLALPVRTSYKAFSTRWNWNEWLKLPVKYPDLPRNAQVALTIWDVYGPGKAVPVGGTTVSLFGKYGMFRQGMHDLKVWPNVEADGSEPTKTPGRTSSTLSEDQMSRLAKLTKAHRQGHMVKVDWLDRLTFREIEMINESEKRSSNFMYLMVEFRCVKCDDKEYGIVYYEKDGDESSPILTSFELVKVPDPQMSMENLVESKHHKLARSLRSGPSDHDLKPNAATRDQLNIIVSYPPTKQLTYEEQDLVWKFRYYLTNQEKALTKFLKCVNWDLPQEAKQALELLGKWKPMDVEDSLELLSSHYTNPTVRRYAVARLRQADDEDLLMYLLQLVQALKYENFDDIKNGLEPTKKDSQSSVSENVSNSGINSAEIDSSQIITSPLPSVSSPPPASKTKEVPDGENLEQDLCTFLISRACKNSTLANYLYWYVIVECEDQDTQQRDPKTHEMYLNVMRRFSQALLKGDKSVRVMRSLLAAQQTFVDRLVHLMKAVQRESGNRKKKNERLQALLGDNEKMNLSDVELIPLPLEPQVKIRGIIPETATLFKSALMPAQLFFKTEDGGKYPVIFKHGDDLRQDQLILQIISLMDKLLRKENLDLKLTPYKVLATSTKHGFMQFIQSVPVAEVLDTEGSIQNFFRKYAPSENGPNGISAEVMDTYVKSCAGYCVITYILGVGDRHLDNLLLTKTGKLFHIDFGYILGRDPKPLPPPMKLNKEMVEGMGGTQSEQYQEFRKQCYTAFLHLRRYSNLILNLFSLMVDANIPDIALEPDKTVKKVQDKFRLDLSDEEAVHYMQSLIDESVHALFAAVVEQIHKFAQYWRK

Usually IC50 stands for the concentration needed to halve the response being measured. As a reminder, the CC50 is the concentration giving 50% cytotoxicity. Low readings indicate greater toxicity to the cells, high ones lower toxicity to the cells. With `COc1ccc(-c2sc(NC(C)=O)nc2C)cc1S(=O)(=O)NCCO`, the half-maximal inhibitory concentration (IC50) in data set [1] was 29000 nM; in data set [2], 4.4 nM; in [3], 223 nM; in data set [5], over 50000 nM; in data set [6], 181 nM. Also, the midpoint of cytotoxicity in data set [4], the CC50 at 72 h, lay at 42000 nM.
Turning to `Cc1nc(NC(=O)C2CCCC2)sc1-c1ccc(Cl)c(S(=O)(=O)NCCO)c1`, the IC50 in [1] is 4400 nM; in data set [2], 16 nM; in data set [3], 340 nM; in [5], over 50000 nM; in data set [6], 1500 nM. Moreover, in [4], half-maximal cytotoxicity (CC50 at 72 h) was put at 20000 nM.
As a reminder, the inhibition is how much of the control response was suppressed. For the compound `COc1ccc(-c2sc(NC(=O)C(C)(C)C)nc2C)cc1S(=O)(=O)NCCO`, the IC50 is 17000 nM in data set [1], 36 nM in [2], over 50000 nM in [5] and over 50000 nM in data set [6]. The inhibition in data set [7] was under 50%; in data set [8], under 20%; in data set [9], under 20%. In addition, the 50% cytotoxic concentration (CC50) at 72 h in data set [4] was over 40000 nM.
Consider `CC(=O)/N=c1/[nH]c(C)c(-c2ccc(Cl)c(S(=O)(=O)NCCO)c2)s1`, for which the IC50 in data set [1] is 4800 nM; in [2] it was 17 nM; in data set [5], 307 nM. Moreover, the cytotoxic concentration (CC50) at 72 h in [4] was 10000 nM.
For the compound `Cc1nc(NC(=O)C(C)(C)C)sc1-c1ccc(Cl)c(S(=O)(=O)NCCO)c1`, the IC50 was 6800 nM in [1]; 5.5 nM in [2]; 1570 nM in data set [3]; over 50000 nM in data set [5]; 3700 nM in data set [6]. The CC50 at 72 h in data set [4] amounted to 33000 nM.
Consider `CC(=O)Nc1nc(C)c(-c2ccc(Br)c(S(=O)(=O)NCCO)c2)s1`, for which the IC50 in data set [1] was found to be 3000 nM; in [2] it was 5.3 nM; in [3], 33 nM; in data set [5] it was 146 nM; in data set [6], 21 nM. Also, in data set [4], half-maximal cytotoxicity (CC50 at 72 h) was put at 5500 nM.
In the case of `CC(=O)Nc1nc(C)c(-c2ccc(Cl)c(S(=O)(=O)Nc3ccc(O)cc3)c2)s1`, the IC50 in data set [1] is 570 nM; in data set [2], 4.2 nM; in data set [3], 4.9 nM; in data set [5], 32 nM; in data set [6], 5 nM. This compound showed a CC50 at 72 h in data set [4] of 7000 nM.
As to `CC(=O)Nc1nc(C)c(-c2ccc(Cl)c(S(=O)(=O)Nc3ccc(F)cc3)c2)s1`, the IC50 in data set [1] stood at 5900 nM; in [2], 23 nM; in data set [3], 29 nM; in data set [5], 245 nM; in [6] it was 31 nM. In data set [4], the half-maximal cytotoxic concentration (CC50) at 72 h was found to be 13000 nM.
